The source of these data is ChEMBL document CHEMBL1641594, “Cytotoxicity of new polyfluorinated 1,4-naphtoquinones with diverse substituents in the quinone moiety” (Bioorg Med Chem, 2011).

In data set [1] the test system is RPMI-8226. As to the kind of experiment: Ratio of compound IC50 to F-Cpd5 IC50 for human RPMI8226 cells. In kind it is functional, cell-based.
The test system of data set [2] is MCF7. As to the kind of experiment: Ratio of compound IC50 to F-Cpd5 IC50 for human MCF7 cells. In kind it is functional, cell-based.
Data set [3] deals with RPMI-8226. As to the kind of experiment: Cytotoxicity against human RPMI8226 cells after 72 hrs by MTT assay. It is filed as functional, cell-based. The settings on record: RPMI-8226, 72 h. An outline of the steps: (§1)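 RPMI 8226, MCF-7, LMTK and primary mouse fibroblasts (PMF) were seeded at ~2000 cells per well and preincubated 24 h at 37 °C, 5% CO2, in IMDM or RPMI 1640. Compounds were then added and cells incubated a further 72 h. Viable cells were quantified by MTT colorimetric assay, and the concentration giving 50% growth inhibition (IC50) was derived. Values are mean ± SD of at least three independent experiments.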

Data set [4] relates to MCF7. Nature of the data set: Cytotoxicity against human MCF7 cells after 72 hrs by MTT assay. It is filed as functional, cell-based. The settings on record: MCF7, 72 h. The method, boiled down:
as §1

A short description of data set [5]: Cytotoxicity against mouse LMTK cells after 72 hrs by MTT assay. It is filed as cell-based. The settings on record: L-M(TK-). An outline of the steps: as §1
Data set [6] is described as follows: Cytotoxicity against PMF after 72 hrs by MTT assay. Details: species or system Mus musculus. The method, boiled down: as §1
For data set [7], the system named is MCF7. As to the kind of experiment: Ratio of IC50 for human MCF7 cellss to IC50 for human RPMI8226 cells. In kind it is functional.
The test system of data set [8] is Salmonella typhimurium. As to the kind of experiment: Reduction of spontaneous mutagenesis in histidine-dependent Salmonella Typhimurium TA102 harboring histidine operon mutant assessed as concentration required to suppress 100% to 50% mutagenesis after 48 hrs by Ames test. In kind it is functional, organism-based, Salmonella enterica subsp. enterica serovar Typhimurium. Conditions: Salmonella enterica, TA102, 48 h. The method, boiled down: (§2)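 S. typhimurium TA102 Ames test without metabolic activation. Single colony grown 15 h at 37 °C with shaking in LB with ampicillin (50 µg/ml) and tetracycline (2 µg/ml). Overnight culture mixed with compound at varied concentrations, with or without 3 mM H2O2, in 0.6% top agar at 42 °C. Poured onto minimal 0.2% glucose plates, incubated 48 h at 37 °C, revertants counted. Untreated revertant count set as 100%. At least three independent experiments.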

Data set [9] has as its system Salmonella typhimurium. Nature of the data set: Reduction of spontaneous mutagenesis in histidine-dependent Salmonella Typhimurium TA102 harboring histidine operon mutant assessed as inhibition of H2O2-induced formation of mutants from 100% to 50% of revertants after 48 hrs by Ames test. In kind it is functional, organism-based, Salmonella enterica subsp. enterica serovar Typhimurium. Conditions: Salmonella enterica, TA102, 48 h. The method, boiled down: as §2

The test system of data set [10] is Salmonella typhimurium. Nature of the data set: Reduction of spontaneous mutagenesis in histidine-dependent Salmonella Typhimurium TA102 harboring histidine operon mutant assessed as inhibition of H2O2-induced formation of mutants from 150% to 100% of revertants after 48 hrs by Ames test. In kind it is functional, organism-based, Salmonella enterica subsp. enterica serovar Typhimurium. Conditions: Salmonella enterica, TA102, 48 h. An outline of the steps:
as §2

A short description of data set [11]: Cytotoxicity against PMF at 25 ug/ml after 72 hrs by MTT assay. Conditions: mouse, PMF cells; read-out: INH. The method, boiled down:
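Cells (~2000 per well) were preincubated 24 h at 37 °C, 5% CO2, in IMDM or RPMI 1640, then exposed to compound for 72 h with MTT read-out. Where cytotoxicity was low, percent growth inhibition at the highest concentration tested was recorded instead of an IC50. Values are mean ± SD of at least three independent experiments.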

A short description of data set [12]: Cytotoxicity against mouse LMTK cells at 30 uM after 72 hrs by MTT assay. In kind it is cell-based.
Data set [13] is described as follows: Cytotoxicity against PMF at 25 ug/ml after 72 hrs by MTT assay. Conditions: mouse.

Regarding `CC(C)(C)NC1=C(F)C(=O)c2c(F)c(F)c(F)c(F)c2C1=O`, the “Ratio IC50” value in data set [1] and in data set [2] was 2 throughout.

Take `CCN(CC)C1=C(F)C(=O)c2c(F)c(F)c(F)c(F)c2C1=O`: the “Ratio IC50” value in data set [1] and in data set [2] was 2 each time.

As to `CCNC1=C(F)C(=O)c2c(F)c(F)c(F)c(F)c2C1=O`, the “Ratio IC50” value in data set [1] and in [2] was 2 each time.

In the case of `O=C1C(F)=C(Nc2ccccc2)C(=O)c2c(F)c(F)c(F)c(F)c21`, the “Ratio IC50” value in data set [1] and in data set [2] was 2 throughout.

As to `O=C1C(F)=C(NCCO)C(=O)c2c(F)c(F)c(F)c(F)c21`, the IC50 in data set [3] came to 1.2 µM; in data set [4], 5.8 µM; in data set [5] it was 11.7 µM; in data set [6] it was 3.3 µM; in data set [8], 54 µM; in data set [9], 44.9 µM. In addition, the IC50 in [10] stood at 26 µM. In addition, the figures for the “Ratio IC50” value in [2] and in data set [7] were 13 and 4.8, respectively.

Take `COC1=C(OC)C(=O)c2c(F)c(F)c(F)c(F)c2C1=O`: the IC50 in data set [3] is 0.96 µM; in data set [4] it was 6 µM; in data set [5] it was 8.6 µM; in data set [6], 18.9 µM; in data set [8], 198 µM; in data set [9] it was 53.8 µM. Besides, the IC50 in data set [10] came to 38.3 µM. Also, the entries for the “Ratio IC50” value in data set [2] and in data set [7] were 13 and 6, respectively.

Regarding `CN(CCO)C1=C(F)C(=O)c2c(F)c(F)c(F)c(F)c2C1=O`, the IC50 turned out to be 5.6 µM in data set [3]; 2.4 µM in data set [4]; 44.5 µM in data set [5]; 24.9 µM in data set [6]; 37.6 µM in data set [8]; 30.2 µM in data set [9]. The IC50 in data set [10] was found to be 3.4 µM. The “Ratio IC50” value in data set [2] is on record as 13.

Regarding `O=C1C(F)=C(N2CCOCC2)C(=O)c2c(F)c(F)c(F)c(F)c21`, the IC50 came out at 6 µM in [3]; 5.7 µM in [4]; 30 µM in data set [5]; 131 µM in data set [8]; 169 µM in data set [9]; 54 µM in data set [10]. Moreover, the cytotoxicity at 72 h, 25 ug/ml in data set [11] amounted to 45%. Further, in data set [2], the “Ratio IC50” value is 13. In addition, the Activity in [12] is 50%. In addition, in data set [13], the “activity at 25 ug/ml” value is recorded as 45%.

On to `O=C1C(F)=C(N(CCO)CCO)C(=O)c2c(F)c(F)c(F)c(F)c21`, for which the IC50 is 5.1 µM in data set [3]; 7.5 µM in data set [4]; 52.7 µM in [5]; 34 µM in [6]; 275 µM in data set [8]; 45.3 µM in data set [9]. The IC50 in data set [10] came to 2.9 µM. The “Ratio IC50” value in [2] amounted to 13.

Take `O=C1C=C(SCCO)C(=O)c2c(F)c(F)c(F)c(F)c21`: the IC50 in data set [3] was 2.9 µM; in data set [4] it was 12.8 µM; in [5], 25 µM; in data set [6], 30 µM; in data set [8], 26.1 µM; in data set [9] it was 23.5 µM. Moreover, the IC50 in [10] was determined as 12.7 µM. The “Ratio IC50” value in [1] is 5.3.

As to `COC1=C(F)C(=O)c2c(F)c(F)c(F)c(F)c2C1=O`, the IC50 in [3] came out at 4 µM; in [4], 26.5 µM; in [5], 13.7 µM; in data set [6], 8.9 µM; in [8], 39 µM; in [9] it was 20 µM. Moreover, in data set [10], the IC50 is 2.8 µM.
